Apaf-1 inh: inhibitors of human Apaf-1 apoptosome, primary screen, biochemical, DEVD-Rh110 fluorescence, uHTS. reconstituted apoptosome caspase-3 activity. inhibition, % at 20 µM. 330,000 compounds, 0.71% hits. AID 489030, 2010; active = inhibition of at least 40% at 20 µM;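 also: plate controls were DMSO wells for no effect and DEVD-CHO caspase inhibitor wells for full effect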
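Medium: Hepes buffer, pH 7.5 / System: biochemical Apaf-1 apoptosome reconstitution / Measured by: Rh110 fluorescence, excitation 480 nm, emission 540 nm / Times: compound with Apaf-1, dATP, procaspase-3 30 min, then 50 min reaction, room temperature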
MEKK3 PB1 HTS: modulators of MEKK3-MEK5 PB1 binding, primary screen, biochemical, wildtype MEKK3, multiplex bead flow cytometry, Alexa488-MEK5; Mitogen-activated protein kinase kinase kinase 3 (Homo sapiens), Q99759; bead-based flow cytometry, Alexa488-MEK5 binding to MEKK3; actives lie on both sides; 0 = blocked by unlabeled MEK5, 100 = vehicle; binding response (% of control), % at 10 µM; 290,000 compounds, 1.4% hits;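 active = binding response more than 3 SD above or below the average of its plate-row segment, actives on both sides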;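 also: Alexa488 bead fluorescence after subtracting the streptavidin-only scavenger bead signal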
MEKK2mut PB1 HTS: MEK5 binding signal on mutant MEKK2 PB1, primary screen, biochemical, multiplex bead flow cytometry, Alexa488-MEK5. Alexa488-MEK5 binding to MEKK2 mutant. percent response, % at 10 µM. 290,000 compounds, 0.35% hits. AID 1530, 2009; in the data active = percent response above about 24%, passing the limit was not always enough
UBC13 polyUb: UBC13 polyubiquitin chain formation inhibitors, primary screen, biochemical, TR-FRET, uHTS | Ubiquitin-conjugating enzyme E2 N (Homo sapiens), P61088 | inhibition, % at 20 µM | 330,000 compounds, 0.47% hits; in the data active = inhibition above about 45%, passing the limit was not always enough
Target sequence (P61088 whole entry, looked up): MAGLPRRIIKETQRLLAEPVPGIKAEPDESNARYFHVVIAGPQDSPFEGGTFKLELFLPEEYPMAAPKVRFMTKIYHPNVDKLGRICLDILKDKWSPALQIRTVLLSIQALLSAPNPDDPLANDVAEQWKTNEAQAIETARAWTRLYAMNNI
MEKK2 WT-MEK5: modulators of MEK5 binding to wildtype MEKK2, primary screen, biochemical, multiplex bead flow cytometry, Alexa488-MEK5; binding response (% of control), % at 10 µM; Alexa488-MEK5 binding to MEKK2 WT; actives lie on both sides; Mitogen-activated protein kinase kinase kinase 2 (Homo sapiens), Q9Y2U5; 290,000 compounds, 1.1% hits; in the data active = binding response below about 67% or above about 130%
MEKK2wt confirm: modulators of MEK5 binding to wildtype MEKK2, confirmation, biochemical, single concentration, multiplex bead flow cytometry; shares compounds with MEKK3 PB1 HTS; Alexa488-MEK5 binding to MEKK2 WT; actives lie on both sides; binding response (% of control), % at 10 µM; 5,900 compounds, 2.4% hits; in the data active = binding response below about 16% or above about 210%; inactive = in between
MEKK2mut confirm: mutant MEKK2 PB1-MEK5 binding signal retest – biochemical, single concentration, multiplex bead flow cytometry, confirmation | shares compounds with MEKK3 PB1 HTS | Alexa488-MEK5 binding to MEKK2 mutant | percent response, % at 10 µM | 5,900 compounds, 2% hits; in the data active = percent response mostly above about 71%, no sharp cut-off; inactive = mostly below about 38%;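 also: higher means compound restores mutant binding toward wildtype level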
MEKK3-MEK5 inh: MEKK3 wild-type PB1 binding to MEK5, inhibitors, confirmation, biochemical, bead multiplex flow cytometry, single concentration, wildtype; shares compounds with MEKK3 PB1 HTS; Alexa488-MEK5 binding to MEKK3; stronger effect = lower value; binding response (% of control), % at 10 µM; 5,900 compounds, 1.8% hits; AID 1894, 2009;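 active = binding response below 72% of control, or above a set upper limit, though filed actives all read lower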;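 also: 100% = DMSO only wells and 0% = binding blocked by excess unlabeled MEK5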
Numbers without * were called inactive; · = no result given; [ ] = remark or other dose. In the library only some 2.9% were active in any assay of this set; here they are far more common.

SMILES	Apaf-1 inh	MEKK3 PB1 HTS	MEKK2mut PB1 HTS	UBC13 polyUb	MEKK2 WT-MEK5	MEKK2wt confirm	MEKK2mut confirm	MEKK3-MEK5 inh
CCn1c(SCC(=O)Nc2cccc(C)c2)nc2nc3c(cc2c1=O)COC(C)(C)C3	7	102	3	8	101	·	·	·
COc1ccccc1C(=O)NCCCNC(=O)c1cccnc1	-1	100	-5	-7	96	·	·	·
COc1ccc(CNC(=O)CNS(=O)(=O)c2cccs2)cc1	0	102	3	6	101	·	·	·
COc1ccc(C2NC(C(=O)O)Cc3c2[nH]c2ccccc32)cc1CN1CCN(c2ccc(F)cc2)CC1 (centres undefined)	1	93	5	7	120	·	·	·
Brc1ccc(N=C/C=C/C=C/Nc2ccc(Br)cc2)cc1	-4	46*[inhibitor]	140*	5	38*	48	-30	64*
CCOc1ccc(OCCCCOc2ccccc2C(C)=O)cc1	9	104	3	16	111	·	·	·
CC12CCC(C(=O)N(CC(O)CN3CCCCCC3)C1=O)C2(C)C (centres undefined)	-5	145*	0	-2	107	94	-5	97
CCN(c1ccccc1)S(=O)(=O)c1cc(NC(=O)Nc2ccccc2C#N)ccc1Cl	13	133*	0	-4	108	106	3	102
CCN(CC)CCCN(C(=O)c1ccco1)c1nc(-c2ccc(C)cc2)cs1	-6	105	-1	9	135	·	·	·
Cc1ccc(C)c(S(=O)(=O)N2CCN(C(=O)c3cccn3C)CC2)c1	0	·	·	3	·	·	·	·
Cc1ccc(NC(=O)c2ccncc2)cc1[N+](=O)[O-]	0	152*	0	-9	105	104	6	107
O=C(NC1CC(=O)N(c2ccc(Cl)cc2)C1)C1CC1 (centres undefined)	-1	·	·	0	·	·	·	·
O=C(COC(=O)CCNS(=O)(=O)c1ccc2c(c1)OCCO2)NC1CCCc2ccccc21 (centres undefined)	9	124*	4	4	115	100	-2	100
O=C(Nc1ccc(Cl)c(Cl)c1)c1ccncc1	6	100	1	4	102	·	·	·
CCc1nc(CN2CCN(c3cc(C(F)(F)F)ccn3)CC2)c(C)[nH]1	-7	93	-20	2	94	·	·	·
CC1=CC(C)(C)NC(=S)N1c1cccc2cc(S(=O)(=O)O)ccc12	5	108	11	-4	97	·	·	·
CC(C)OCCCNC(=O)C1CCC(CNS(=O)(=O)c2ccccc2)CC1 (centres undefined)	-11	95	-2	8	94	·	·	·
O=S(=O)(/C=C/c1ccccc1)N1CCN(c2ccccc2)CC1	3	105	6	-5	105	·	·	·
O=C(c1cc(COc2c(F)cccc2F)on1)N1CCC(c2ccccc2Cl)C1 (centres undefined)	10	49*[inhibitor]	-35	0	51	96	-5	100
Cc1nc2ccccn2c1C(=O)Nc1ccc2c(c1)OCCO2	2	132*	7	1	112	105	4	105
O=S(=O)(NC1c2cccc3cccc(c23)C1Sc1ncccn1)c1ccccc1 (centres undefined)	7	144*	0	-3	100	97	-4	105

Screening data: PubChem, several laboratories
